Assay results: ChEMBL document CHEMBL1132643, “Novel inhibitors of Erm methyltransferases from NMR and parallel synthesis” (J Med Chem, 1999)

Columns and labels:
[1] = target: T1, rRNA adenine N-6-methyltransferase (Streptococcus pneumoniae, UniProt P21236); assay: Inhibitory activity against ErmAM methylase
T1 sequence (P21236 whole entry): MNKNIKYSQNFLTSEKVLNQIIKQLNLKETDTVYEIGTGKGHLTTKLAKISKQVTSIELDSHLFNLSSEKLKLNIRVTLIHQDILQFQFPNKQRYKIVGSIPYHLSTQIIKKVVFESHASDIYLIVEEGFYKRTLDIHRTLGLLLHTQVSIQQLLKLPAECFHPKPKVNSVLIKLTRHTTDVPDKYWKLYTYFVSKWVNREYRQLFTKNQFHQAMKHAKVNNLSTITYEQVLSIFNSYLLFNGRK
In short: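 Radiometric methyltransferase assay in 50 mM Tris pH 7.5, 100 mM KCl, 4 mM MgCl2, 1 mM DTT with 95 nM ErmAM. Enzyme was preincubated with compound for 15 min at room temperature, in duplicate. Reaction was then started with 250 nM S-adenosyl-L-[methyl-3H]methionine and 80 nM E. coli rRNA and run 2 h at room temperature. It was stopped with 10% TCA/100 mM KCl on ice. TCA-precipitated counts were read after filtration. IC50 was taken from percent inhibition versus control plotted against concentration.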

[2] = target: rRNA adenine N-6-methyltransferase (Bacillus subtilis, UniProt P13956); assay: Inhibitory activity against ErmC methylase
In short: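 ErmC′ (143 nM) preincubated with compound, in duplicate, 15 min at room temperature in 50 mM Tris pH 7.5, 40 mM KCl, 4 mM MgCl2, 10 mM DTT. Started with 250 nM S-adenosyl-L-[methyl-3H]methionine and 80 nM E. coli rRNA, 2 h room temperature. Stopped with 10% TCA/100 mM KCl, filtered, washed. Precipitated counts taken as percent inhibition versus no-inhibitor wells, and IC50 read from concentration curve.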

[3] = The binding affinity towards ErmAM methylase identified by NMR
[4] = The binding affinity towards N-labeled Erythromycin-resistant ErmAM methylase evaluated by NMR
In short: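 Uniformly 15N-labeled ErmAM, 0.3 mM in H2O/D2O 9:1 with 20 mM BisTris, 10 mM DTT, pH 6.5. Ligand added in perdeuterated DMSO. Sensitivity-enhanced 15N HSQC run at 30 °C with and without ligand, screening at 1.0 mM. KD from chemical shift changes versus ligand concentration, fit to a single-site model by least-squares grid search.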

Chain of rRNA adenine N-6-methyltransferase (Bacillus subtilis, UniProt P13956) (P13956 whole entry): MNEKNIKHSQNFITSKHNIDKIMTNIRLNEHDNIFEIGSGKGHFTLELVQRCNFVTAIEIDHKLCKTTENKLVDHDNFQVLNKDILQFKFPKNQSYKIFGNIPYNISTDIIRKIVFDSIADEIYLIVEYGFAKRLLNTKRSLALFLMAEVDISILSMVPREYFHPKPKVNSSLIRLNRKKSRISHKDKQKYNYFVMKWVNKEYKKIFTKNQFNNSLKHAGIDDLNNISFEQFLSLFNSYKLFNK

Compound | Kd [3] [µM] | Kd [4] [µM] | Ki [1] [µM] | Ki [2] [µM]
Nc1nc(NC2CCc3ccccc32)nc(N2CCCCC2)n1 (configuration not stated) | – | – | 75 | > 100
CN(c1nc(N)nc(N2CCCCC2)n1)C1CCCCC1 | – | – | > 100 | > 100
Nc1cccc(-c2nc(N)nc(NC3Cc4ccccc4C3)n2)c1 | – | – | 4 | 10
Nc1nc(NC2Cc3ccccc3C2)nc(N2CCC(CO)CC2)n1 | – | – | 9 | 75
Nc1nc(NC2Cc3ccccc3C2)cc(-c2ccc(NCCCc3ccccc3O)cc2)n1 | – | – | 7.5 | 12.5
Nc1ccc(-c2cc(NC3Cc4ccccc4C3)nc(N)n2)cc1 | – | – | 75 | > 100
Nc1nc(NC2Cc3ccccc3C2)nc(N2CCC(C(=O)O)CC2)n1 | – | – | > 100 | > 100
Nc1nc(NC2Cc3ccccc3C2)nc(C2CCCCC2)n1 | – | – | 25 | > 100
Nc1nc(Nc2ccccc2)nc(N2CCCCC2)n1 | – | – | > 100 | > 100
Nc1nc(NC2Cc3ccccc3C2)nc(N2CCCCC2)n1 | – | – | 8 | 75
Nc1nc(NC2Cc3ccc(F)cc3C2)nc(N2CCCCC2)n1 (configuration not stated) | – | – | 3 | 37
Nc1nc(NC2CCCCC2)nc(N2CCCCC2)n1 | – | – | 75 | > 100
COc1ccc2c(c1)CC(Nc1nc(N)nc(N3CCCCC3)n1)C2 (configuration not stated) | – | – | 6 | 75
Nc1nc(NCCCc2c(O)cc(Cl)cc2Cl)nc(NC2Cc3ccccc3C2)n1 | – | – | 10 | > 100
CSc1nc(N)nc(NC2Cc3ccccc3C2)n1 | – | – | 10 | > 100
Nc1nc(N2CCCCC2)nc(N2CCCCC2)n1 | – | – | > 100 | > 100
Nc1nc(NC2CCCCC2)nc(NC2Cc3ccccc3C2)n1 | – | – | > 100 | > 100
C[C@@H](Nc1nc(N)nc(N2CCCCC2)n1)c1ccccc1 | – | – | > 100 | > 100
Nc1nc(NC2Cc3ccccc3C2)nc(N2CCCC(CO)C2)n1 (configuration not stated) | – | – | 12.5 | > 100
c1cnc2[nH]ccc2c1 | – | 1300 | – | –
Nc1ccc(-c2nc(N)nc(NC3Cc4ccccc4C3)n2)cc1 | – | – | 35 | > 50
Nc1ncnc2c1ncn2[C@@H]1O[C@H](CSCC[C@H](N)C(=O)O)[C@@H](O)[C@H]1O [S-ADENOSYLHOMOCYSTEINE] | – | – | 40 | –
Nc1nc(NC2Cc3ccccc3C2)nc(N2CCC(C(=O)NCCc3c[nH]c4ccccc34)CC2)n1 | – | – | 2 | 20
c1ccc2c(c1)CC(Nc1ncnc(N3CCCCC3)n1)C2 | – | – | > 75 | > 100
Oc1nc(NC2Cc3ccccc3C2)nc(N2CCCCC2)n1 | – | – | > 100 | > 100

Further lines, with some results ahead:

Kd [3] [µM] | Kd [4] [µM] | Compound | Ki [1] [µM] | Ki [2] [µM]
5000 | – | Nc1nc(N)nc(N2CCCCC2)n1 | – | –
12000 | – | Nc1nc(N)nc(-c2ccc(O)cc2)n1 | – | –
– | 1000 | CSc1nc(N)nc(N)n1 | – | –
310 | – | Nc1nc(NC2CCCCC2)nc(-c2ccc(O)cc2)n1 | – | –
